# In PubChem BioAssay AID504382 (The Scripps Research Institute Molecular Screening Center, 2011):
# In all, about 2,500 compounds went through this assay and about 460 (18%) were called active. A selection follows. Values without a mark were called inactive.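 How the source made its calls: active means mean activation above a cutoff of low control average plus 3 SD from the earlier screen (cut at about 12% in these data); inactive means the rest.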
# Assay: IANBD-channel fluorescence artefacts in buffer – biochemical, artefact control for cardiac RTF calcium sensitizer project, confirmation (AID 504382)
# Settings: IANBD fluorescence interference counterscreen, EC20 Ca2+, at 7.2 µM, stronger effect = higher value, scaled: EC20 calcium 0, EC100 calcium 100
# How it was run: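 Also added: EC20 calcium, 0.472 mM; dosing: single nominal 7.2 µM compound dose, 0.7% DMSO final; timing: 15 min, 25 °C; detection: fluorescence intensity, excitation 480 nm, emission 540 nm; replicates: each compound tested in triplicate wells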
row,Compound,fluorescence artifact activation
1,Cc1ccc(S(=O)(=O)Nc2nc3ccccc3nc2NCc2ccco2)cc1,2.57%
2,CC(=O)Nc1ccc(SCC(=O)NNC(=O)CN(C)S(=O)(=O)c2ccc(C)cc2)cc1,70.4% (active)
3,COC(=O)c1cc2c(=O)c3ccccc3oc2nc1/C=C/N(C)C,0.12%
4,N#C/C(=C/c1ccc(N2CCOCC2)o1)C(=O)Nc1ccccc1,0.03%
5,CCCCN1C(=O)/C(=C/C=C2/CC(C)(C)CN2C)SC1=S,-0.02%
6,NC(=O)C1CCN(c2ccc3c(c2)S(=O)(=O)c2ccccc2C3=O)CC1,0.05%
7,COc1ccc2c3c(cccc13)C(=O)CC2,1.92%
8,Cc1cccc(N=Cc2[nH]c3ccc(Br)c(Cl)c3c2O)c1,0.01%
9,CC1=C(C)CC(C(=O)NNC(=O)c2cccc(Cl)c2)C(C(=O)O)C1 (stereo unspecified),-0.06%
10,Cc1nn(C)c(NC(=O)c2ccccc2Cl)c1Cl,18.7% (active)
11,COc1cc([N+](=O)[O-])ccc1N/C=C/C(=O)c1cccs1,0.6%
12,CCN1CCN(Cc2c(O)ccc3c2O/C(=C\C=C\c2ccccc2OC)C3=O)CC1,1.64%
13,O=C(Nc1ccccc1C(=O)N/N=C/c1ccco1)c1ccc(F)cc1,1.44%
14,O=C(CSc1ccc(Cl)cc1)Nc1cccc(NC(=O)c2ccco2)c1,0.39%
15,COCCCn1c(=O)/c(=C\c2ccccc2OC(C)C)s/c1=C(/C#N)C(=O)Nc1ccc(C(=O)O)cc1,0.05%
16,Fc1ccc(-c2nnc(-c3ccc(Cl)cc3Cl)o2)cc1,12.9% (active)
17,Cc1ccc(SCC(=O)c2sc(-c3ccccc3)nc2C)cc1,10.1%
18,CCN(CC)c1ccc2cc(C=O)c(=O)oc2c1,5.57%
19,CCOc1ccc(C2CC(c3c(O)c4ccccc4oc3=O)=NN2c2ccccc2)cc1OC (stereo unspecified),5.17%
20,COc1ccc(COc2cc(-c3cccc(OC)c3)nc3ccc(NC(=O)c4ccc(C)cc4)cc23)cc1,0.13%
21,O=C(O)c1ncc(-c2ccccc2)cn1,43.6% (active)
22,CCCCN1C(=O)/C(=C/C=C2\Oc3ccccc3N2CC)SC1=S,16.6% (active)
23,COC(=O)N1c2ccccc2CCc2ccccc21,1.49%

row,Compound,fluorescence artifact activation
1,O=C1c2ccccc2-c2onc3c(N4CCN(CCO)CC4)cc(N4CCN(C(=O)c5ccco5)CC4)c1c23,0.06%
2,CCOC(=O)c1c(NCC(C)C)c2ccccc2[nH]c1=O,39.3% (active)
3,COc1cccc(OCCCn2cc(/C=C3/C(=N)N4C=C(C)SC4=NC3=O)c3ccccc32)c1,0.05%
4,COc1cc(OC)cc(C(=O)N(Cc2ccco2)c2c(N)n(Cc3ccccc3)c(=O)[nH]c2=O)c1,0.01%
5,Cc1ccc(Cn2cc(CCC(=O)O)c3ccccc32)cc1,2.34%
6,CCCN1CCc2c(sc(NC(=S)NC(=O)c3ccccc3)c2C#N)C1,11.1%
7,COC(=O)c1ccccc1NC(=O)[C@@H]1CCC(=O)N1C1OC(=O)c2c1ccc(OC)c2OC (stereo partly specified),0.09%
8,NC(=O)C1(NC(=O)[C@@H]2CC3(CC(c4cccc(NC(=O)[C@@H]5CCC(=O)N5)c4)=NO3)CN2C(=O)c2ccccc2)CC1 (stereo partly specified),0.3%
9,CCOC(=O)c1cnc(SC)nc1Oc1cccc(NS(=O)(=O)c2ccc(Cl)cc2)c1,0.07%
10,Cc1ccc(NC(=O)CSc2nnc(-c3cccnc3)s2)cc1,258% (active)
11,C=COc1ccc(N2C(=O)c3ccccc3OC2C)cc1 (stereo unspecified),2.14%
12,O=C(O)c1ccc(O)c(O)c1,-0.01%
13,COc1ccc(-c2nc(/C=C3\C(C)=Nc4ccccc43)c(O)o2)cc1,1.03%
14,O=S(=O)(c1ccc(F)cc1)N1CCN(CCOc2ccccc2)CC1,361% (active)
15,COc1ccc(CC(=O)N(C)Cc2cccc(F)c2)cc1S(=O)(=O)N1CCOCC1,0.26%
16,Cc1n[nH]c(C)c1N1C(=O)c2cccc3c(N4CCCCCC4)ccc(c23)C1=O,0.08%
17,COc1cccc(CNC(=O)C2CCCN(c3nc4ccccc4o3)C2)c1 (stereo unspecified),0.08%
18,COc1ccc(N2CCN(C(=O)c3ccc(OCC4CCCO4)cc3)CC2)cc1 (stereo unspecified),23.9% (active)
19,CC(C)(C)OC(=O)N1CCC(Cc2cc(-c3cccnc3)no2)(C(=O)O)CC1,3.74%
20,N#C/C(=C\c1ccc(N2CCOCC2)o1)C(=O)NCCc1ccccc1,20.6% (active)
21,O=C(N/N=C/c1cc([N+](=O)[O-])ccc1N1CCNCC1)c1ccc([N+](=O)[O-])cc1,5.53%
22,Cc1cc(C)n(NC(=S)NC2CCCCC2)c(=O)c1C#N,-0.01%
23,COCCn1c(=O)c2ccccc2c2ccccc2c1=O,17.2% (active)
